From ChEMBL document CHEMBL4138104, “Indole carboxylic acid esters of melampomagnolide B are potent anticancer agents against both hematological and solid tumor cells” (Eur J Med Chem, 2017)

Assays:
Assay type in all cases: functional
CCRF-CEM = assay: Growth inhibition of human CCRF-CEM cells incubated for 48 hrs by sulforhodamine B assay
Method in brief: (§1)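 NCI-60 screen. Compounds were dosed at five concentrations spanning 10^-4 to 10^-8 M for 48 h at 37 °C. Cells were TCA-fixed, stained with 0.4% SRB and read at 515 nm against time-zero and vehicle controls. GI50 is the concentration giving a 50% reduction in net protein increase.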

HL-60(TB) = assay: Growth inhibition of human HL-60(TB) cells incubated for 48 hrs by sulforhodamine B assay; details: HL-60, 48 h
Method in brief: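 Performed at NCI's 60-line screen. Cells grown in RPMI with 5% FBS and 2 mM L-glutamine, plated 5,000–40,000 cells/well and incubated 24 h at 37 °C before compound addition. DMSO stocks were diluted in medium with gentamicin, and five concentrations spanning 10^-4 to 10^-8 M were tested. Exposure was 48 h. Cells were fixed with TCA, stained with SRB, and read at 515 nm. GI50 taken from log dose-response curves as 50% reduction in net protein increase versus control.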

K562 = assay: Growth inhibition of human K562 cells incubated for 48 hrs by sulforhodamine B assay; details: K562, 48 h; method in brief: as §1
MOLT-4 = assay: Growth inhibition of human MOLT4 cells incubated for 48 hrs by sulforhodamine B assay; details: MOLT-4, 48 h; method in brief: as §1
RPMI-8226 = assay: Growth inhibition of human RPMI8226 cells incubated for 48 hrs by sulforhodamine B assay; details: RPMI-8226, 48 h; method in brief: as §1
A549 = assay: Growth inhibition of human A549/ATCC cells incubated for 48 hrs by sulforhodamine B assay; details: A549, 48 h; method in brief: as §1
HOP-92 = assay: Growth inhibition of human HOP92 cells incubated for 48 hrs by sulforhodamine B assay; details: HOP-92, 48 h; method in brief: as §1
NCI-H226 = assay: Growth inhibition of human NCI-H226 cells incubated for 48 hrs by sulforhodamine B assay; details: NCI-H226, 48 h; method in brief: as §1
NCI-H23 = assay: Growth inhibition of human NCI-H23 cells incubated for 48 hrs by sulforhodamine B assay; details: NCI-H23, 48 h; method in brief: as §1
NCI-H322M = assay: Growth inhibition of human NCI-H322M cells incubated for 48 hrs by sulforhodamine B assay; method in brief: as §1
NCI-H460 = assay: Growth inhibition of human NCI-H460 cells incubated for 48 hrs by sulforhodamine B assay; details: NCI-H460, 48 h; method in brief: as §1
NCI-H522 = assay: Growth inhibition of human NCI-H522 cells incubated for 48 hrs by sulforhodamine B assay; details: NCI-H522, 48 h; method in brief: as §1
HCC 2998 = assay: Growth inhibition of human HCC2998 cells incubated for 48 hrs by sulforhodamine B assay; details: HCC 2998, 48 h; method in brief: as §1
HCT-116 = assay: Growth inhibition of human HCT116 cells incubated for 48 hrs by sulforhodamine B assay; details: HCT-116, 48 h; method in brief: as §1
HCT-15 = assay: Growth inhibition of human HCT15 cells incubated for 48 hrs by sulforhodamine B assay; details: HCT-15, 48 h; method in brief: as §1
HT-29 = assay: Growth inhibition of human HT-29 cells incubated for 48 hrs by sulforhodamine B assay; details: HT-29, 48 h; method in brief: as §1
KM12 = assay: Growth inhibition of human KM12 cells incubated for 48 hrs by sulforhodamine B assay; details: KM12, 48 h; method in brief: as §1
SW-620 = assay: Growth inhibition of human SW620 cells incubated for 48 hrs by sulforhodamine B assay; details: SW-620, 48 h
Method in brief: (§2)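 NCI-60 screen run at NCI. Cells grown in RPMI medium with 5% FBS and 2 mM L-glutamine, plated at 5,000–40,000 cells/well, and preincubated 24 h at 37 °C. Time-zero plates were TCA-fixed. Compounds came from DMSO stocks and were tested at five concentrations from 10^-4 to 10^-8 M for 48 h. Cells were then TCA-fixed, stained with 0.4% SRB, and OD read at 515 nm. GI50 is the concentration giving a 50% reduction in net protein increase versus control.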

SF-268 = assay: Growth inhibition of human SF268 cells incubated for 48 hrs by sulforhodamine B assay; details: SF-268, 48 h; method in brief: as §1
SF-295 = assay: Growth inhibition of human SF295 cells incubated for 48 hrs by sulforhodamine B assay; details: SF-295, 48 h; method in brief: as §1
SF-539 = assay: Growth inhibition of human SF539 cells incubated for 48 hrs by sulforhodamine B assay; details: SF-539, 48 h; method in brief: as §1
SNB-19 = assay: Growth inhibition of human SNB19 cells incubated for 48 hrs by sulforhodamine B assay; details: SNB-19, 48 h; method in brief: as §2
U-251 = assay: Growth inhibition of human U251 cells incubated for 48 hrs by sulforhodamine B assay; details: U-251, 48 h; method in brief: as §2
LOX IMVI = assay: Growth inhibition of human LOXIMVI cells incubated for 48 hrs by sulforhodamine B assay; method in brief: as §1
Malme-3M = assay: Growth inhibition of human MALME-3M cells incubated for 48 hrs by sulforhodamine B assay; method in brief: as §1
SK-MEL-28 = assay: Growth inhibition of human SK-MEL-28 cells incubated for 48 hrs by sulforhodamine B assay; details: SK-MEL-28, 48 h; method in brief: as §1
UACC-257 = assay: Growth inhibition of human UACC257 cells incubated for 48 hrs by sulforhodamine B assay; details: UACC-257, 48 h; method in brief: as §2
UACC-62 = assay: Growth inhibition of human UACC62 cells incubated for 48 hrs by sulforhodamine B assay; details: UACC-62, 48 h; method in brief: as §2
OVCAR-5 = assay: Growth inhibition of human OVCAR5 cells incubated for 48 hrs by sulforhodamine B assay; details: OVCAR-5, 48 h; method in brief: as §1
NCI/ADR-RES = assay: Growth inhibition of human NCI/ADR-RES cells incubated for 48 hrs by sulforhodamine B assay; method in brief: as §1
SK-OV-3 = assay: Growth inhibition of human SKOV3 cells incubated for 48 hrs by sulforhodamine B assay; details: SK-OV-3, 48 h; method in brief: as §1
A498 = assay: Growth inhibition of human A498 cells incubated for 48 hrs by sulforhodamine B assay; details: A498, 48 h; method in brief: as §1
RXF 393 = assay: Growth inhibition of human RXF393 cells incubated for 48 hrs by sulforhodamine B assay; details: RXF 393, 48 h; method in brief: as §1
SN12C = assay: Growth inhibition of human SN12C cells incubated for 48 hrs by sulforhodamine B assay; method in brief: as §1
UO-31 = assay: Growth inhibition of human UO31 cells incubated for 48 hrs by sulforhodamine B assay; details: UO-31, 48 h; method in brief: as §2
MCF7 = assay: Growth inhibition of human MCF7 cells incubated for 48 hrs by sulforhodamine B assay; details: MCF7, 48 h; method in brief: as §1
[1] = Cytotoxicity against human M9-ENL1 cells assessed as reduction in cell viability by trypan blue staining-based assay
Method in brief: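 M9-ENL1 AML cells (MLL-ENL-transduced human blood cells) plated at 10^6 cells/mL in alpha-MEM with 5% human plasma, 20% FBS, SCF, IL-3, IL-7 and FLT3. Drug diluted from DMSO stock into PBS, final DMSO ≤0.5%. After 24 h exposure, dead cells assessed by trypan blue and by flow cytometry (Annexin V/PI or Annexin V/7-AAD). Viability normalized to vehicle; EC50 from dose-response curves; triplicate.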

SMILES | GI50 (CCRF-CEM) [nM] | GI50 (HL-60(TB)) [nM] | GI50 (K562) [nM] | GI50 (MOLT-4) [nM] | GI50 (RPMI-8226) [nM] | GI50 (A549) [nM] | GI50 (HOP-92) [nM] | GI50 (NCI-H226) [nM] | GI50 (NCI-H23) [nM] | GI50 (NCI-H322M) [µM] | GI50 (NCI-H460) [µM] | GI50 (NCI-H522) [nM] | GI50 (HCC 2998) [nM] | GI50 (HCT-116) [nM] | GI50 (HCT-15) [nM] | GI50 (HT-29) [nM] | GI50 (KM12) [nM] | GI50 (SW-620) [nM] | GI50 (SF-268) [nM] | GI50 (SF-295) [µM] | other results
C=C1C(=O)O[C@@H]2[C@H]3O[C@]3(C)CC/C=C(/COC(=O)c3cc4cc(F)ccc4[nH]3)CC[C@@H]12 | 910 | 2070 | 2240 | 2260 | 2000 | 3080 | 1380 | 1760 | 1900 | 2.69 | 3.04 | 1650 | 2020 | 1500 | 1150 | 1130 | 1980 | 1430 | 1620 | 7.1 | GI50 (SF-539): 1550 nM; GI50 (SNB-19): 5.04 µM; GI50 (U-251): 1820 nM; GI50 (LOX IMVI): 1050 nM; GI50 (Malme-3M): 1670 nM; GI50 (SK-MEL-28): 1790 nM; GI50 (UACC-257): 2280 nM; GI50 (UACC-62): 1890 nM; GI50 (OVCAR-5): 1770 nM; GI50 (NCI/ADR-RES): 1980 nM; GI50 (SK-OV-3): 11.6 µM; GI50 (A498): 3.35 µM; GI50 (RXF 393): 1470 nM; GI50 (SN12C): 1850 nM; GI50 (UO-31): 1200 nM; GI50 (MCF7): 1020 nM; EC50 [1]: 2800 nM
CN(C)CC1C(=O)O[C@@H]2[C@H]3O[C@]3(C)CC/C=C(/COC(=O)c3cc4ccccc4[nH]3)CC[C@@H]12.O=C(O)/C=C/C(=O)O (stereo partly specified) | 320 | 240 | 630 | 1510 | 280 | 2440 | 1400 | 1980 | 1960 | 10.8 | 5.85 | 1220 | 1720 | 290 | 290 | 430 | 2240 | 1700 | 1480 | 3.95 | GI50 (SF-539): 2510 nM; GI50 (SNB-19): 11.9 µM; GI50 (U-251): 2610 nM; GI50 (LOX IMVI): 170 nM; GI50 (Malme-3M): 2010 nM; GI50 (SK-MEL-28): 2210 nM; GI50 (UACC-257): 1470 nM; GI50 (UACC-62): 1650 nM; GI50 (OVCAR-5): 2380 nM; GI50 (NCI/ADR-RES): 1420 nM; GI50 (SK-OV-3): 2.19 µM; GI50 (A498): 13.1 µM; GI50 (RXF 393): 1140 nM; GI50 (SN12C): 2210 nM; GI50 (UO-31): 520 nM; GI50 (MCF7): 610 nM; EC50 [1]: 2800 nM
C=C1C(=O)O[C@@H]2[C@H]3O[C@]3(C)CC/C=C(/COC(=O)c3cn(C)c4ccccc34)CC[C@@H]12 | 210 | 1540 | 400 | 570 | 210 | 1820 | 360 | 1480 | 1930 | 3.01 | 1.73 | 390 | 1810 | 1020 | 530 | 520 | 1830 | 300 | 1300 | 2.41 | GI50 (SF-539): 740 nM; GI50 (SNB-19): 1.59 µM; GI50 (U-251): 1420 nM; GI50 (LOX IMVI): 220 nM; GI50 (Malme-3M): 1620 nM; GI50 (SK-MEL-28): 1550 nM; GI50 (UACC-257): 1320 nM; GI50 (UACC-62): 1260 nM; GI50 (OVCAR-5): 1560 nM; GI50 (NCI/ADR-RES): 2150 nM; GI50 (SK-OV-3): 4.33 µM; GI50 (A498): 1.59 µM; GI50 (RXF 393): 580 nM; GI50 (SN12C): 710 nM; GI50 (UO-31): 770 nM; GI50 (MCF7): 400 nM; EC50 [1]: 7200 nM
